Shown are actives, neighbours in structure and some others; about 2.3% of the full set was active somewhere.
TRPC4 block: TRPC4 (mouse) channel inhibition. Q9QUQ5. HEK293 TRPC4beta/mu-opioid, DAMGO-evoked Fluo4 calcium flux; stronger effect = lower value. B-score at 10 µM. hit rate 0.39% among 300,000. AID 2247;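 active = B-score over 3 SD under the library average, no early fluorescence shift, positive overall ratio signal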
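Signal: kinetic Fluo4 fluorescence imaging of calcium influx. Material: stable TRPC4beta/mu-opioid receptor HEK293 cells. Probe or stimulus: DAMGO in two steps, submaximal then maximal.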
TRPC4 potent: TRPC4 (mouse) allosteric potentiation; hit rate 0.42% among 310,000; AID 2227; HEK293 TRPC4beta/mu-opioid, DAMGO EC20, Fluo-4 Ca2+ flux; stronger effect = higher value; B-score at 10 µM; Q9QUQ5;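 active = B-score of calcium response area above 5 SD of library B-scores, with initial fluorescence ratio within 5 SD of library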;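 note: B-score of integrated fluorescence ratio over time as area under calcium response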
TRPC4 act: activators of mouse TRPC4 channel | Q9QUQ5 | HEK293 TRPC4beta/mu-opioid, Fluo4 calcium fluorescence; stronger effect = higher value | B-score at 10 µM | hit rate 0.49% among 310,000;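 active = B-score above 5 SD of library B-scores, and initial fluorescence ratio not above library mean plus 5 SD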;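 note: positive B-score marks a calcium rise read as TRPC4 activation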
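Assay system: HEK293 cells stably co-expressing mouse TRPC4beta and mu-opioid receptor / Timing: Fluo4 dye loading 45 min at room temperature, 110 s recording / Signal: Fluo4 calcium-sensitive dye fluorescence, kinetic, 1 Hz baseline / Read-out: integrated baseline-normalised fluorescence ratio, converted to per-well B score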
TRPC6 inhibitor: mouse TRPC6 channel inhibition | Q61143 | HEK293-TRPC6, membrane potential dye, ACh-evoked depolarization; stronger effect = lower value | B-score at 10 µM | hit rate 1.1% among 310,000;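 active = B-score under library mean minus 3 SD, initial fluorescence not abnormally high, positive integrated signal ratio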;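 note: B-score derived from integrated fluorescence ratio over the kinetic read; more negative B-score means stronger inhibition of depolarization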
Target sequence (Q61143 whole entry, looked up): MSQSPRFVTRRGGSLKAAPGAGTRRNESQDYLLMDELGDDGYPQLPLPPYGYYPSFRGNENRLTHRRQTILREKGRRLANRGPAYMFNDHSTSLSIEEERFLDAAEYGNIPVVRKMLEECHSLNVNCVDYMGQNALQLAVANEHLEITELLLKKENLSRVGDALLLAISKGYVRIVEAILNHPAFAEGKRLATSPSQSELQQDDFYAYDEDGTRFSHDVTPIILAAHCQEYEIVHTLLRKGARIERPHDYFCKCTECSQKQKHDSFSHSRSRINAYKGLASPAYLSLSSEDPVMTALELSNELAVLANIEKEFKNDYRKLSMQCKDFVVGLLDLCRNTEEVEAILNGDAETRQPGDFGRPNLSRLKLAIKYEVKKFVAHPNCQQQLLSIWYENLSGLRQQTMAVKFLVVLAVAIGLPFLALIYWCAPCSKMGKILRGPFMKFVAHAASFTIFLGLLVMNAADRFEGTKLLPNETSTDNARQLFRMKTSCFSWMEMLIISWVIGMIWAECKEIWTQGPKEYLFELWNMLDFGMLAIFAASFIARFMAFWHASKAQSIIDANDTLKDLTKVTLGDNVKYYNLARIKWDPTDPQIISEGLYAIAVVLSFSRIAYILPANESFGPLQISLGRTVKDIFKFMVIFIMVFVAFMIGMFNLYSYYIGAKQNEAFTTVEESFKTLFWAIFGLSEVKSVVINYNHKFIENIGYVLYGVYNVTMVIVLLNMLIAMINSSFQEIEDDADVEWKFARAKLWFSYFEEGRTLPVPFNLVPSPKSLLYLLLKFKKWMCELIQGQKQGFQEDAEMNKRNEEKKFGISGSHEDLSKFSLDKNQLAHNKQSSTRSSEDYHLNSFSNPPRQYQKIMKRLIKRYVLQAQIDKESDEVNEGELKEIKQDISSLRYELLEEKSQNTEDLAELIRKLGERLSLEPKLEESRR
TRPC6 act: activators of mouse TRPC6 channel; Q61143; HEK293-TRPC6 membrane potential dye fluorescence; stronger effect = higher value; B-score at 10 µM; hit rate 0.13% among 310,000;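 active = B-score of the integrated fluorescence ratio above library mean plus 3 SD, and starting fluorescence ratio within library mean plus 5 SD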;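 note: higher score means more depolarization so channel activation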
TRPC4 sel inh 2: second check of whether TRPC6 inhibitors also affect mouse TRPC4; shares compounds with TRPC6 inhibitor; HEK293 TRPC4/MOR, membrane potential dye fluorescence; channel activated by saturating DAMGO dose; inhibition, % at 10 µM; hit rate 42% among 920;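 active = compounds whose fluorescence signal differed from control wells by over 3 SD, either direction, in both duplicate plates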
TRPC4 spec: tests whether TRPC6 inhibitors also affect mouse TRPC4; shares compounds with TRPC6 inhibitor; HEK293 TRPC4/mu-opioid, membrane potential fluorescence; activity change, negative = inhibition, % at 10 µM; hit rate 61% among 920; AID 2777;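 active = rise or fall in signal beyond 3 SD of buffer-only wells in both replicate plates, either sign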;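 note: integrated kinetic ratio of fluorescence range over baseline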
HEK293 MPD ctr 2-1: second check of TRPC6 inhibitor effects in parental HEK293 cells; hit rate 31% among 920; AID 2779; shares compounds with TRPC6 inhibitor; signal change vs control, % at 10 µM; parental HEK293 membrane potential dye fluorescence; maximal acetylcholine challenge after compound addition;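 active = membrane potential signal moving either way by over 3 SD of the maximum-effect control, in both duplicate plates, meaning non-specific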
HEK293 MPD ctr-1: counter-screen for TRPC6 inhibitors: effect in parental HEK293 cells; shares compounds with TRPC6 inhibitor; parental HEK293 membrane potential dye fluorescence; membrane potential signal change, % at 10 µM; hit rate 60% among 920; AID 2780;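 active = membrane potential signal shifting up or down by more than 3 SD of buffer-only wells, on both duplicate plates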
HEK293 MPD ctr-2: parental HEK293 nonspecific activity of TRPC6 modulators; shares compounds with TRPC6 inhibitor; membrane potential dye fluorescence; membrane potential signal change, % at 10 µM; hit rate 51% among 2,400;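 active = membrane potential signal moves up or down beyond 5 SD from buffer-only wells, on both duplicate plates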
HEK293 MPD ctr 2-2: second check of TRPC6 modulator effects in parental HEK293 cells. hit rate 14% among 2,400. inhibition, % at 10 µM. shares compounds with TRPC6 inhibitor. membrane potential dye fluorescence; after compound, maximal acetylcholine stimulation. AID 488926;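 active = membrane potential signal drops by more than 5 SD from the mean control signal, in both duplicate plates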;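 note: plate controls were acetylcholine ECmax control wells for no effect and buffer only wells for full effect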
TRPC4 ctr mod: mouse TRPC4 off-target activity of TRPC6 modulators | shares compounds with TRPC6 inhibitor | HEK293 TRPC4/mu-opioid, membrane potential fluorescence | percent change from control (negative = decrease, positive = increase), % at 10 µM | hit rate 69% among 2,400 | AID 488927;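 active = membrane potential signal moved up or down beyond 5 SD of buffer control wells, in both duplicate plates, actives on both sides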;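 note: plate controls were assay buffer wells for no effect and DAMGO maximal-effect wells for full effect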
TRPC4 ctr inh 2: mouse TRPC4 off-target activity of TRPC6 modulators, second screen | shares compounds with TRPC6 inhibitor | HEK293 TRPC4/mu-opioid, membrane potential dye fluorescence; stimulated with maximal-effect DAMGO | inhibition, % at 10 µM | hit rate 55% among 2,400;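 active = drop in membrane potential signal beyond 5 SD of the control wells in both duplicate plates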;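 note: TRPC4 counter screen for TRPC6 hits run under conditions tuned for TRPC6 not TRPC4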
TRPC6 inh conf: mouse TRPC6 inhibitor confirmation | inhibition, % at 10 µM | shares compounds with TRPC6 inhibitor | AID 488960 | hit rate 43% among 3,300 | HEK293-TRPC6, membrane potential dye, ACh-evoked depolarization;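 active = fluorescence ratio falls more than 5 SD below the full-stimulation control mean, in both duplicate runs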;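 note: integrated fluorescence ratio of peak minus minimum over baseline after agonist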
TRPC6 act confirm: confirmation of mouse TRPC6 activators. shares compounds with TRPC6 inhibitor. HEK293-TRPC6 membrane potential dye fluorescence, FDSS. activation, % at 10 µM. hit rate 11% among 2,800. AID 488961;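 active = ratio signal rise beyond 5 SD above unstimulated control wells' mean, seen in both duplicate runs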;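 note: plate controls were buffer EC0 wells for no effect and acetylcholine ECmax response for full effect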
Numbers without * were called inactive; i = inactive; nt = not tested or not shown; ! = not active in a repeat.

SMILES	TRPC4 block	TRPC4 potent	TRPC4 act	TRPC6 inhibitor	TRPC6 act	TRPC4 sel inh 2	TRPC4 spec	HEK293 MPD ctr 2-1	HEK293 MPD ctr-1	HEK293 MPD ctr-2	HEK293 MPD ctr 2-2	TRPC4 ctr mod	TRPC4 ctr inh 2	TRPC6 inh conf	TRPC6 act confirm
Cc1cc(C)cc(-n2c(C)cc(/C=N/NC(=O)CSc3ncccn3)c2C)c1	i	i	i	-9.9*	i	i	i	i	i	nt	nt	nt	nt	i	i
O=C(c1ccc(S(=O)(=O)N2CCCCC2)cc1)N(c1ccccn1)C1CCCCC1	i	i	i	i	i	nt	nt	nt	nt	nt	nt	nt	nt	nt	nt
Cc1cccc(CSC(Nc2ccc(F)cc2)=C(C#N)C#N)c1	i	i	i	-5.2*	i	nt	nt	nt	nt	124%*	i	20%*	48%*	56%*	i
CC1CN(S(=O)(=O)c2cccc(C(=O)N(Cc3nnc(-c4ccccc4Cl)o3)C3CC3)c2)CC(C)O1 (stereo not given)	i	i	i	i	i	nt	nt	nt	nt	nt	nt	nt	nt	nt	nt
COc1ccc(S(=O)(=O)N2CCOC2CNC(=O)C(=O)NCCCN2CCOCC2)cc1OC (stereo not given)	i	i	i	i	i	nt	nt	nt	nt	nt	nt	nt	nt	nt	nt
O=C(NCCCN1CCCC1=O)c1ccc(S(=O)(=O)Nc2ccccc2F)cc1	i	i	i	i	i	nt	nt	nt	nt	nt	nt	nt	nt	nt	nt
CC(C)c1ccc(/C=C2\SC(=O)N(CC(=O)NCCCn3ccnc3)C2=O)cc1	i	i	i	i	i	nt	nt	nt	nt	nt	nt	nt	nt	nt	nt
CCOC(=O)c1cc2c(=O)n3ccccc3nc2n(CC(C)C)c1=NC(=O)c1ccco1	i	i	i	i	i	nt	nt	nt	nt	nt	nt	nt	nt	nt	nt
COc1cc([N+](=O)[O-])ccc1-c1ccc(/C=N\n2cnnc2)o1	i	i	i	-9.3*	i	nt	nt	nt	nt	i	i	-61%*	39%*	i	i
O=C(Nc1nnc(-c2ccccc2Cl)o1)c1ccc(S(=O)(=O)N2CCCCCC2)cc1	i	i	71*	-6.3*	i	nt	nt	nt	nt	i	i	-10%*	i	i	i
O=C(Nc1ccc(OC(F)F)cc1)c1cc[n+]([O-])cc1	i	i	i	i	i	nt	nt	nt	nt	nt	nt	nt	nt	nt	nt
COc1cccc(Nc2nc(NCCO)c3ccccc3n2)c1	i	i	i	-11*	i	40%*	-22%*	27%*	-237%*	nt	nt	nt	nt	90%*	i
Cc1ccc(Nc2c(-c3ccc(N4CCOCC4)cc3)nc3ncccn23)c(C)c1	i	i	i	-6.1*	i	nt	nt	nt	nt	-143%*	62%*	-29%*	96%*	84%*	i
COc1ccc(C(=O)NNC(=S)NC(=O)/C=C/c2cccs2)cc1	i	i	i	i	i	nt	nt	nt	nt	nt	nt	nt	nt	nt	nt
CCN1CCN(c2nc3c(c(=O)n(C)c(=O)n3C)n2CCSc2nccc(C)n2)CC1	i	i	i	-12*	i	nt	nt	nt	nt	-284%*	118%*	-46%*	72%*	78%*	i
Cc1ccc(C(=O)c2ccccc2C(=O)OCC(=O)Nc2cccc([N+](=O)[O-])c2)cc1	i	i	i	-6.5*	i	nt	nt	nt	nt	i	i	i	i	i	i
CCCn1c(SCC(=O)Nc2cc(Cl)ccc2Cl)n[nH]c1=O	i	i	i	i	i	nt	nt	nt	nt	nt	nt	nt	nt	nt	nt
CCOC(=O)c1ccc(NC(=O)NCc2cccnc2)cc1	i	i	i	i	i	nt	nt	nt	nt	nt	nt	nt	nt	nt	nt
CC(=O)Nc1ccc(S(=O)(=O)NNC(=S)NCc2ccco2)cc1	i	i	i	i	i	nt	nt	nt	nt	nt	nt	nt	nt	nt	nt
CCCCC(O)(CCN1CCOCC1)c1ccc(Cl)cc1 (stereo not given)	i	i	i	-8.9*	i	i	8.8%*	30%*	5.8%*	nt	nt	nt	nt	65%*	i
Cc1cccc(-n2nnnc2SCC(=O)Nc2ccc(N3CCN(C)CC3)cc2)c1	i	i	i	-5.7*	i	nt	nt	nt	nt	i	i	i	54%*	i	i
Nc1c(-c2ccccc2)sc2ccc3ccccc3[n+]12	i	i	i	-5*	i	nt	nt	nt	nt	-99%*	i	-18%*	i	44%*	i
O=C(c1cccc(S(=O)(=O)N2CCCCCC2)c1)N1CCN(c2ccccc2)CC1	i	i	i	-5.2*	i	nt	nt	nt	nt	106%*	i	19%*	i	i	nt
CC(C)Cn1c(=O)c(C(=O)Nc2ccncc2)c(O)c2ccccc21	i	i	i	-12*	i	i	-15%*	-84%*	i	nt	nt	nt	nt	84%*	i
Cc1onc(-c2ccccc2)c1C(=O)NNC(=S)NC(=O)c1ccc(Cl)cc1Cl	i	i	375*	-5.8*	i	nt	nt	nt	nt	96%*	i	36%*	36%*	i	nt
COCCn1c(=N)c(C(=O)NCCc2ccccc2)cc2c(=O)n3cccc(C)c3nc21	i	i	i	i	i	nt	nt	nt	nt	nt	nt	nt	nt	nt	nt
Cc1ccc(NC(=O)c2cccc3c2-c2ccccc2C3=O)cc1C	i	i	i	-7.3*	i	i	i	i	i	nt	nt	nt	nt	i	i
C=CCC1(N(C(C)=O)c2ccccc2C)CCCCC1	i	i	i	-9.4*	i	i	-0.4%*	i	0.5%*	nt	nt	nt	nt	i	i
